Assay results taken from ChEMBL document CHEMBL2331542, “Synthesis and in vitro antibacterial activity of quinolone/naphthyridone derivatives containing 3-alkoxyimino-4-(methyl)aminopiperidine scaffolds” (2013).
≈ marks a conversion by molar mass, not a printed value.

Assays:
Format in all cases: functional
[1] = test system: Escherichia coli; test: Antibacterial activity against extended-spectrum beta-lactamase-producing Escherichia coli isolate 12-2
Summary of the method: (§1)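 MIC determined in vitro by a standard technique and defined as the lowest compound concentration giving complete inhibition of bacterial growth. The Gram-positive and Gram-negative panels were tested alongside gemifloxacin, levofloxacin and ciprofloxacin reference drugs.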

[2] = test system: Staphylococcus epidermidis; test: Antibacterial activity against methicillin-sensitive Staphylococcus epidermidis isolate 12-1; summary of the method: as §1
[3] = test system: Staphylococcus aureus; test: Antibacterial activity against methicillin-resistant Staphylococcus aureus isolate 12-3
Summary of the method: (§2)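 MIC determined in vitro by standard techniques, defined as the lowest compound concentration giving complete inhibition of bacterial growth. Gemifloxacin, levofloxacin and ciprofloxacin were tested alongside as reference drugs.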

[4] = test system: Staphylococcus aureus; test: Antibacterial activity against methicillin-resistant Staphylococcus aureus isolate 12-15; summary of the method: as §2
[5] = test system: Staphylococcus epidermidis; test: Antibacterial activity against methicillin-resistant Staphylococcus epidermidis isolate 12-33; summary of the method: as §2
[6] = test system: Staphylococcus aureus; test: Antibacterial activity against methicillin-sensitive Staphylococcus aureus isolate 12-6; summary of the method: as §1
[7] = test system: Escherichia coli; test: Antibacterial activity against extended-spectrum beta-lactamase-producing Escherichia coli isolate 12-1; summary of the method: as §1
[8] = test system: Escherichia coli; test: Antibacterial activity against extended-spectrum beta-lactamase-producing Escherichia coli isolate 12-4; summary of the method: as §1
[9] = test system: Pseudomonas aeruginosa; test: Antibacterial activity against Pseudomonas aeruginosa ATCC 27853; summary of the method: as §1
[10] = test system: Streptococcus pneumoniae; test: Antibacterial activity against Streptococcus pneumoniae isolate 12-5; summary of the method: as §1
[11] = test system: Staphylococcus epidermidis; test: Antibacterial activity against methicillin-sensitive Staphylococcus epidermidis isolate 12-2; summary of the method: as §1
[12] = test system: Staphylococcus aureus; test: Antibacterial activity against methicillin-resistant Staphylococcus aureus isolate 12-13; summary of the method: as §2
[13] = test system: Klebsiella pneumoniae; test: Antibacterial activity against extended-spectrum beta-lactamase-producing Klebsiella pneumoniae isolate 12-4; summary of the method: as §1
[14] = test system: Staphylococcus epidermidis; test: Antibacterial activity against methicillin-resistant Staphylococcus epidermidis isolate 12-5; summary of the method: as §2
[15] = test system: Staphylococcus aureus; test: Antibacterial activity against methicillin-sensitive Staphylococcus aureus isolate 12-10; summary of the method: as §1
[16] = test system: Klebsiella pneumoniae; test: Antibacterial activity against extended-spectrum beta-lactamase-producing Klebsiella pneumoniae isolate 12-2; summary of the method: as §1
[17] = test system: Streptococcus pneumoniae; test: Antibacterial activity against Streptococcus pneumoniae isolate 12-2; summary of the method: as §1
[18] = test system: Escherichia coli; test: Antibacterial activity against Escherichia coli isolate 12-4; summary of the method: as §1
[19] = test system: Pseudomonas aeruginosa; test: Antibacterial activity against Pseudomonas aeruginosa isolate 12-2; summary of the method: as §1
[20] = test system: Pseudomonas aeruginosa; test: Antibacterial activity against Pseudomonas aeruginosa isolate 12-1; summary of the method: as §1
[21] = test system: Escherichia coli; test: Antibacterial activity against Escherichia coli isolate 12-1; summary of the method: as §1
[22] = test system: Escherichia coli; test: Antibacterial activity against Escherichia coli ATCC 25922; summary of the method: as §1
[23] = test system: Escherichia coli; test: Antibacterial activity against Escherichia coli isolate 12-5; summary of the method: as §1
[24] = test system: Staphylococcus aureus; test: Antibacterial activity against methicillin-sensitive Staphylococcus aureus isolate 12-7; summary of the method: as §1
[25] = test system: Klebsiella pneumoniae; test: Antibacterial activity against extended-spectrum beta-lactamase-producing Klebsiella pneumoniae isolate 12-1; summary of the method: as §1
[26] = test system: Klebsiella pneumoniae; test: Antibacterial activity against Klebsiella pneumoniae isolate 12-4; summary of the method: as §1
[27] = test system: Klebsiella pneumoniae; test: Antibacterial activity against Klebsiella pneumoniae isolate 12-1; summary of the method: as §1
[28] = test system: Klebsiella pneumoniae; test: Antibacterial activity against Klebsiella pneumoniae isolate 12-2; summary of the method: as §1
[29] = test system: Staphylococcus epidermidis; test: Antibacterial activity against methicillin-sensitive Staphylococcus epidermidis isolate 12-3; summary of the method: as §1
[30] = test system: Staphylococcus aureus; test: Antibacterial activity against Staphylococcus aureus […]; summary of the method: as §1
[31] = test system: Staphylococcus epidermidis; test: Antibacterial activity against methicillin-resistant Staphylococcus epidermidis isolate 12-35; summary of the method: as §2

SMILES | MIC [1] [µg/mL] | MIC [2] [µg/mL] | MIC [3] [µg/mL] | MIC [4] [µg/mL] | MIC [5] [µg/mL] | MIC [6] [µg/mL] | MIC [7] [µg/mL] | MIC [11] [µg/mL] | MIC [13] [µg/mL] | MIC [14] [µg/mL] | MIC [15] [µg/mL] | MIC [16] [µg/mL] | MIC [19] [µg/mL] | MIC [24] [µg/mL] | MIC [26] [µg/mL] | MIC [27] [µg/mL] | MIC [28] [µg/mL] | MIC [29] [µg/mL] | MIC [30] [µg/mL] | MIC [31] [µg/mL] | also measured
CCO/N=C1\CN(c2c(F)cc3c(=O)c(C(=O)O)cn4c3c2OC[C@@H]4C)CCC1NC (stereo partly drawn) | > 128 | 0.5 (≈ 1.16 µM) | 1 (≈ 2.31 µM) | 1 (≈ 2.31 µM) | 8 (≈ 18.5 µM) | 1 (≈ 2.31 µM) | > 128 | 2 (≈ 4.62 µM) | > 128 | 0.5 (≈ 1.16 µM) | > 128 | 32 (≈ 74 µM) | 8 (≈ 18.5 µM) | 128 (≈ 296 µM) | 1 (≈ 2.31 µM) | 2 (≈ 4.62 µM) | 1 (≈ 2.31 µM) | 0.5 (≈ 1.16 µM) | 0.5 (≈ 1.16 µM) | 0.5 (≈ 1.16 µM) | MIC [8]: 64 µg/mL (≈ 148 µM); MIC [9]: 32 µg/mL (≈ 74 µM); MIC [10]: 8 µg/mL (≈ 18.5 µM); MIC [12]: 1 µg/mL (≈ 2.31 µM); MIC [17]: 1 µg/mL (≈ 2.31 µM); MIC [18]: > 128 µg/mL; MIC [20]: 16 µg/mL (≈ 37 µM); MIC [21]: 4 µg/mL (≈ 9.25 µM); MIC [22]: 16 µg/mL (≈ 37 µM); MIC [23]: > 128 µg/mL; MIC [25]: 8 µg/mL (≈ 18.5 µM)
O=C1NC2CCN(c3nc4c(cc3F)c(=O)c(C(=O)O)cn4C3CC3)CC2O1 (stereo not drawn) | > 128 | 1 (≈ 2.57 µM) | 2 (≈ 5.15 µM) | 2 (≈ 5.15 µM) | 1 (≈ 2.57 µM) | 1 (≈ 2.57 µM) | > 128 | 2 (≈ 5.15 µM) | 128 (≈ 330 µM) | 0.5 (≈ 1.29 µM) | 0.5 (≈ 1.29 µM) | > 128 | 16 (≈ 41.2 µM) | 128 (≈ 330 µM) | 32 (≈ 82.4 µM) | 2 (≈ 5.15 µM) | 2 (≈ 5.15 µM) | 1 (≈ 2.57 µM) | 1 (≈ 2.57 µM) | 0.5 (≈ 1.29 µM) | MIC [8]: 64 µg/mL (≈ 165 µM); MIC [9]: 8 µg/mL (≈ 20.6 µM); MIC [10]: 0.5 µg/mL (≈ 1.29 µM); MIC [12]: 2 µg/mL (≈ 5.15 µM); MIC [17]: 2 µg/mL (≈ 5.15 µM); MIC [18]: > 128 µg/mL; MIC [20]: 16 µg/mL (≈ 41.2 µM); MIC [21]: 16 µg/mL (≈ 41.2 µM); MIC [22]: 1 µg/mL (≈ 2.57 µM); MIC [23]: > 128 µg/mL; MIC [25]: 128 µg/mL (≈ 330 µM)
O=C(O)c1cn(C2CC2)c2cc(N3CCNCC3)c(F)cc2c1=O [CIPROFLOXACIN] | – | 0.06 (≈ 0.181 µM) | – | – | 0.015 (≈ 0.0453 µM) | – | – | 0.5 (≈ 1.51 µM) | 4 (≈ 12.1 µM) | 0.015 (≈ 0.0453 µM) | 0.25 (≈ 0.754 µM) | 4 (≈ 12.1 µM) | 16 (≈ 48.3 µM) | 64 (≈ 193 µM) | 0.125 (≈ 0.377 µM) | 0.03 (≈ 0.0905 µM) | 0.125 (≈ 0.377 µM) | 0.06 (≈ 0.181 µM) | 0.25 (≈ 0.754 µM) | 0.015 (≈ 0.0453 µM) | MIC [25]: 2 µg/mL (≈ 6.04 µM)
C[C@H]1COc2c(N3CCN(C)CC3)c(F)cc3c(=O)c(C(=O)O)cn1c23.C[C@H]1COc2c(N3CCN(C)CC3)c(F)cc3c(=O)c(C(=O)O)cn1c23.O [LEVOFLOXACIN] | 16 | 0.25 | 0.125 | 0.125 | 8 | 0.125 | 16 | 0.25 | 4 | 0.125 | 0.06 | 8 | 16 | 32 | 0.25 | 0.06 | 0.06 | 0.25 | 0.125 | 0.125 | MIC [10]: 0.125 µg/mL; MIC [12]: 0.125 µg/mL; MIC [17]: 0.125 µg/mL; MIC [18]: 8 µg/mL; MIC [23]: 8 µg/mL
